# ChEMBL document CHEMBL4364287, “Enhanced Inhibition of Influenza A Virus Adhesion by Di- and Trivalent Hemagglutinin Inhibitors” (J Med Chem, 2019)
# Active and inactive are the calls of the source. The rule behind the calls is not given here.
# Legend:
# [1] = Inhibition of sensor loaded biotinylated-LAMP1 binding to Influenza A virus (A/Netherlands/178/1995(H3N2)) H3 hemagglutinin expressed in Influenza virus WU95 in presence of NA inhibitor oseltamivir carboxylate by biolayer interferometric analysis
# In short: (§1)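 OctetRed BLI: streptavidin sensors were saturated with biotinylated LAMP1 in PBS pH 7.4. They were dipped into WU95 (8 HAU, 2.5 × 10^8 particles per well) preincubated 4 h at room temperature with compound and 10 µM (end concentration) oseltamivir carboxylate. Initial binding rate was compared with a no-compound control.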
# [2] = Inhibition of Influenza A virus (A/Netherlands/178/1995(H3N2)) H3 hemagglutinin expressed in Influenza virus WU95 assessed as reduction in human erythrocytes hemagglutination preincubated for 4 hrs followed by erythrocytes addition and measured after 2 hrs; assay type: cell-based
# In short: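 Four hemagglutination units of virus were preincubated 4 h at room temperature with limiting compound dilutions in the presence of oseltamivir carboxylate. Then 0.5% (v/v) erythrocytes were added for 2 h at 4 °C. The lowest inhibiting concentration was recorded; two experiments were run in duplicate and means are reported.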
# [3] = test system: Influenza A virus (A/Netherlands/178/1995(H3N2)); assay: Inhibition of sensor loaded biotinylated-LAMP1 binding to Influenza A virus (A/Netherlands/178/1995(H3N2)) H3 hemagglutinin expressed in Influenza virus WU95 at 3 uM in presence of NA inhibitor oseltamivir carboxylate by biolayer interferometric analysis; in short: as §1
# [4] = test system: Influenza A virus (A/Bilthoven/1761/1976(H3N2)); assay: Inhibition of sensor loaded biotinylated-LAMP1 binding to Influenza A virus (A/Bilthoven/1761/1976(H3N2)) H3 hemagglutinin expressed in Influenza virus VI75 at 3 uM by biolayer interferometric analysis
# In short: (§2)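 BLI with streptavidin sensors loaded to saturation with biotinylated LAMP1 (PBS, pH 7.4). VI75 virus was preincubated 4 h at room temperature with 3 µM compound, without or with 10 µM oseltamivir carboxylate. Initial virus binding rate was compared with a compound-free control.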
# [5] = test system: Influenza A virus (A/Netherlands/178/1995(H3N2)); assay: Potency index, ratio of compound 7 IC50 to test compound IC50 for inhibition of sensor loaded biotinylated-LAMP1 binding to Influenza A virus (A/Netherlands/178/1995(H3N2)) H3 hemagglutinin expressed in Influenza virus WU95
# Influenza A virus [6] = assay: (§3) Antiviral activity against Influenza A virus WU95 expressing Influenza A virus (A/Netherlands/178/1995(H3N2)) H3 hemagglutinin infected in MDCK2 cells at 30 nM preincubated with virus for 4 hrs followed by cell infection and measured after 2 hrs by DAPI staining-based assay; assay type: functional, organism-based
# In short: (§4)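 WU95 was preincubated 4 h at room temperature in Opti-mem with or without 15 µM compound, ±10 µM oseltamivir carboxylate. The mixture was diluted 500-fold onto confluent MDCK-II for 2 h, giving end concentrations of 30 nM compound, 20 nM OC and MOI 0.01. Cells were washed, kept overnight at 37 °C with 10 nM bafilomycin, then fixed and nucleoprotein-immunostained.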
# [7] = test system: Influenza A virus (A/Netherlands/178/1995(H3N2)); assay: Potency index, ratio of compound 8 IC50 to test compound IC50 for Inhibition of Influenza A virus (A/Netherlands/178/1995(H3N2)) H3 hemagglutinin expressed in Influenza virus WU95 assessed as reduction in human erythrocytes hemagglutination; assay type: cell-based
# [8] = test system: Influenza A virus (A/Bilthoven/1761/1976(H3N2)); assay: Inhibition of sensor loaded biotinylated-LAMP1 binding to Influenza A virus (A/Bilthoven/1761/1976(H3N2)) H3 hemagglutinin expressed in Influenza virus VI75 at 3 uM in presence of NA inhibitor oseltamivir carboxylate by biolayer interferometric analysis; in short: as §2
# Influenza A virus [9] = assay: as §3, with “2 hrs in presence of 20 nM NA inhibitor oseltamivir carboxylate by DAPI” for “2 hrs by DAPI”; assay type: functional, organism-based; in short: as §4
# Influenza A virus [10] = assay: Antiviral activity against Influenza A virus WU95 expressing Influenza A virus (A/Netherlands/178/1995(H3N2)) H3 hemagglutinin infected in MDCK2 cells preincubated with virus for 4 hrs followed by cell infection and measured at 7 hrs post-infection by DAPI staining-based assay; assay type: functional, organism-based
# In short: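 Single-cycle infection: WU95 in Opti-mem was preincubated 4 h at room temperature with varying compound concentrations. Confluent MDCK-II cells were inoculated in triplicate at MOI 0.005 and fixed at 7 h post-infection in methanol (−20 °C, 5 min). Cells were immunostained for nucleoprotein (HB65, Alexa 488 secondary), counterstained with DAPI, and infected cells per well were counted.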
# Influenza A virus [11] = assay: as §3, with “assessed as reduction in virus-induced cytopathogenicity” for “at 30 nM”, “3 days” for “2 hrs”; assay type: functional, organism-based
# In short: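 WU95 virus was preincubated 4 h at room temperature in Opti-mem with varying compound concentrations. It was then inoculated onto confluent MDCK-II cells at MOI 0.005 and held 3 days with 1 µg/ml TPCK-trypsin to allow multiple rounds of infection. Cells were fixed and DAPI-stained, and monolayers inspected visually; absence of stained cells was taken as cell killing.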
# MDCK-II = assay: Cytotoxicity against MDCK2 cells assessed as reduction in cell viability measured after 24 hrs by WST1 assay; assay type: cell-based, Canis lupus familiaris; details: dog
# In short: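 MDCK-II cells were incubated 24 h in Opti-mem with compounds at different concentrations. Cell number and viability were then read by WST-1 assay.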
# [12] = test system: Influenza A virus (A/Netherlands/178/1995(H3N2)); assay: Inhibition of sensor loaded biotinylated-LAMP1 binding to Influenza A virus (A/Netherlands/178/1995(H3N2)) H3 hemagglutinin expressed in Influenza virus WU95 at 20 uM in presence of NA inhibitor oseltamivir carboxylate by biolayer interferometric analysis; in short: as §1
# Influenza A virus [13] = assay: Antiviral activity against Influenza A virus WU95 expressing Influenza A virus (A/Netherlands/178/1995(H3N2)) H3 hemagglutinin infected in MDCK2 cells at 20 nM preincubated with virus for 4 hrs followed by cell infection and measured after 2 hrs by DAPI staining-based assay; assay type: functional, organism-based; in short: as §4
smiles,measurement,setting,value
CC(=O)N[C@H]1[C@H](O[C@H]2[C@@H](O)[C@@H](CO)O[C@@H](O[C@H]3[C@H](O)[C@@H](O)[C@H](n4cc(-c5ccc(-c6cn(CCCC(=O)Nc7cccc(-c8cc(-c9cccc(NC(=O)CCCn%10cc(-c%11ccc(-c%12cn([C@@H]%13O[C@H](CO)[C@@H](O[C@@H]%14O[C@H](CO)[C@H](O)[C@H](O[C@@H]%15O[C@H](CO)[C@@H](O[C@@H]%16O[C@H](CO[C@]%17(C(=O)O)C[C@H](O)[C@@H](NC(C)=O)[C@H]([C@H](O)[C@H](O)CO)O%17)[C@H](O)[C@H](O)[C@H]%16O)[C@H](O)[C@H]%15NC(C)=O)[C@H]%14O)[C@H](O)[C@H]%13O)nn%12)cc%11)nn%10)c9)cc(-c9cccc(NC(=O)CCCn%10cc(-c%11ccc(-c%12cn([C@@H]%13O[C@H](CO)[C@@H](O[C@@H]%14O[C@H](CO)[C@H](O)[C@H](O[C@@H]%15O[C@H](CO)[C@@H](O[C@@H]%16O[C@H](CO[C@]%17(C(=O)O)C[C@H](O)[C@@H](NC(C)=O)[C@H]([C@H](O)[C@H](O)CO)O%17)[C@H](O)[C@H](O)[C@H]%16O)[C@H](O)[C@H]%15NC(C)=O)[C@H]%14O)[C@H](O)[C@H]%13O)nn%12)cc%11)nn%10)c9)c8)c7)nn6)cc5)nn4)O[C@@H]3CO)[C@@H]2O)O[C@H](CO)[C@@H](O[C@@H]2O[C@H](CO)[C@H](O)[C@H](O)[C@H]2O)[C@@H]1O,IC50,[1],0.71 µM
same,Ki,[2],10.3 µM
same,inhibition,[3],Active
same,inhibition,[4],Active
same,Ratio IC50,[5],428
same,Activity,Influenza A virus [6],Active
same,Ratio IC50,[7],35
same,inhibition,[8],Active
same,Activity,Influenza A virus [9],Active
CC(=O)N[C@H]1[C@H](O[C@H]2[C@@H](O)[C@@H](CO)O[C@@H](O[C@H]3[C@H](O)[C@@H](O)[C@H](OCc4cn(CCCC(=O)Nc5cccc(-c6cc(-c7cccc(NC(=O)CCCn8cc(CO[C@@H]9O[C@H](CO)[C@@H](O[C@@H]%10O[C@H](CO)[C@H](O)[C@H](O[C@@H]%11O[C@H](CO)[C@@H](O[C@@H]%12O[C@H](CO[C@]%13(C(=O)O)C[C@H](O)[C@@H](NC(C)=O)[C@H]([C@H](O)[C@H](O)CO)O%13)[C@H](O)[C@H](O)[C@H]%12O)[C@H](O)[C@H]%11NC(C)=O)[C@H]%10O)[C@H](O)[C@H]9O)nn8)c7)cc(-c7cccc(NC(=O)CCCn8cc(CO[C@@H]9O[C@H](CO)[C@@H](O[C@@H]%10O[C@H](CO)[C@H](O)[C@H](O[C@@H]%11O[C@H](CO)[C@@H](O[C@@H]%12O[C@H](CO[C@]%13(C(=O)O)C[C@H](O)[C@@H](NC(C)=O)[C@H]([C@H](O)[C@H](O)CO)O%13)[C@H](O)[C@H](O)[C@H]%12O)[C@H](O)[C@H]%11NC(C)=O)[C@H]%10O)[C@H](O)[C@H]9O)nn8)c7)c6)c5)nn4)O[C@@H]3CO)[C@@H]2O)O[C@H](CO)[C@@H](O[C@@H]2O[C@H](CO[C@]3(C(=O)O)C[C@H](O)[C@@H](NC(C)=O)[C@H]([C@H](O)[C@H](O)CO)O3)[C@H](O)[C@H](O)[C@H]2O)[C@@H]1O,IC50,Influenza A virus [10],15 µM
same,IC50,[1],4.3 µM
same,inhibition,[3],Active
same,inhibition,[4],Active
same,Activity,Influenza A virus [11],Active
same,Ratio IC50,[5],71
same,inhibition,[8],Active
same,Activity,MDCK-II,Non-Toxic
C#CCO[C@@H]1O[C@H](CO)[C@@H](O[C@@H]2O[C@H](CO[C@]3(C(=O)O)C[C@H](O)[C@@H](NC(C)=O)[C@H]([C@H](O)[C@H](O)CO)O3)[C@H](O)[C@H](O)[C@H]2O)[C@H](O)[C@H]1NC(C)=O,IC50,[1],304 µM
CC(=O)N[C@H]1[C@H]([C@H](O)[C@H](O)CO)O[C@@](OC[C@H]2O[C@@H](O[C@H]3[C@H](O)[C@@H](O)[C@H](OCc4cn([C@@H]5O[C@H](CO)[C@@H](n6cc(-c7ccc(-c8cn([C@H]9[C@H](O)[C@@H](O)[C@H](n%10cc(CO[C@@H]%11O[C@H](CO)[C@@H](O[C@@H]%12O[C@H](CO[C@]%13(C(=O)O)C[C@H](O)[C@@H](NC(C)=O)[C@H]([C@H](O)[C@H](O)CO)O%13)[C@H](O)[C@H](O)[C@H]%12O)[C@H](O)[C@H]%11O)nn%10)O[C@@H]9CO)nn8)cc7)nn6)[C@H](O)[C@H]5O)nn4)O[C@@H]3CO)[C@H](O)[C@@H](O)[C@H]2O)(C(=O)O)C[C@@H]1O,IC50,[1],13 µM
same,Ratio IC50,[5],23
CC(=O)N[C@H]1[C@H]([C@H](O)[C@H](O)CO)O[C@@](OC[C@H]2O[C@@H](O[C@H]3[C@H](O)[C@@H](O)[C@H](OCc4cn(CCCC(=O)Nc5cccc(-c6cc(-c7cccc(NC(=O)CCCn8cc(CO[C@@H]9O[C@H](CO)[C@@H](O[C@@H]%10O[C@H](CO[C@]%11(C(=O)O)C[C@H](O)[C@@H](NC(C)=O)[C@H]([C@H](O)[C@H](O)CO)O%11)[C@H](O)[C@H](O)[C@H]%10O)[C@H](O)[C@H]9O)nn8)c7)cc(-c7cccc(NC(=O)CCCn8cc(CO[C@@H]9O[C@H](CO)[C@@H](O[C@@H]%10O[C@H](CO[C@]%11(C(=O)O)C[C@H](O)[C@@H](NC(C)=O)[C@H]([C@H](O)[C@H](O)CO)O%11)[C@H](O)[C@H](O)[C@H]%10O)[C@H](O)[C@H]9O)nn8)c7)c6)c5)nn4)O[C@@H]3CO)[C@H](O)[C@@H](O)[C@H]2O)(C(=O)O)C[C@@H]1O,IC50,[1],15 µM
same,Ki,[2],53 µM
same,Ratio IC50,[5],20
same,Ratio IC50,[7],7
CC(=O)N[C@H]1[C@H](O[C@H]2[C@@H](O)[C@@H](CO)O[C@@H](O[C@H]3[C@H](O)[C@@H](O)[C@H](n4cc(-c5ccc(-c6cn(CCCC(=O)Nc7cccc(-c8cc(-c9cccc(NC(=O)CCCn%10cc(-c%11ccc(-c%12cn([C@@H]%13O[C@H](CO)[C@@H](O[C@@H]%14O[C@H](CO)[C@H](O)[C@H](O[C@@H]%15O[C@H](CO)[C@@H](O[C@@H]%16O[C@H](CO)[C@H](O)[C@H](O)[C@H]%16O)[C@H](O)[C@H]%15NC(C)=O)[C@H]%14O)[C@H](O)[C@H]%13O)nn%12)cc%11)nn%10)c9)cc(-c9cccc(NC(=O)CCCn%10cc(-c%11ccc(-c%12cn([C@@H]%13O[C@H](CO)[C@@H](O[C@@H]%14O[C@H](CO)[C@H](O)[C@H](O[C@@H]%15O[C@H](CO)[C@@H](O[C@@H]%16O[C@H](CO)[C@H](O)[C@H](O)[C@H]%16O)[C@H](O)[C@H]%15NC(C)=O)[C@H]%14O)[C@H](O)[C@H]%13O)nn%12)cc%11)nn%10)c9)c8)c7)nn6)cc5)nn4)O[C@@H]3CO)[C@@H]2O)O[C@H](CO)[C@@H](O[C@@H]2O[C@H](CO)[C@H](O)[C@H](O)[C@H]2O)[C@@H]1O,inhibition,[12],inactive
CCC(CC)O[C@@H]1C=C(C(=O)O)C[C@H](N)[C@H]1NC(C)=O,Activity,Influenza A virus [13],Active
